Reference: ChEMBL document CHEMBL1150296, “Synthesis and DNA cleaving activity of water-soluble non-conjugated thienyl tetraynes” (Bioorg Med Chem, 2008)
Blank lines part the entries; values can stand above or below the compound they belong to. The source made the active and inactive calls. The rule behind the calls is not given here.

Assays:
[1] = test system: Escherichia coli; assay: Effect on DNA cleavage in ampicillin resistant Escherichia coli DH5alpha transformed pBluescript 2 KS+ DNA assessed as number of colonies at 1 mM after 15 hrs by transformation assay
Method in brief: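 Plasmid DNA (2.0 µg) exposed to tetrayne at 1.0 mM (final DMSO 3.0%) at 37 °C, recovered by ethanol precipitation, redissolved in water and heated 60 °C for 10 min. Heat-shock transformation of competent E. coli (DH5a or JM109) at 42 °C for 1 min, 1 h recovery in LB at 37 °C, plating on ampicillin (100 mg/L) LB agar, 37 °C for 15 h; colonies counted.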

[2] = test system: Escherichia coli; assay: Induction of Escherichia coli pBluescript 2 KS+ DNA cleavage assessed as increase in nicked form 2 at 1 mM by gel electrophoresis
Method in brief: (§1)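 pBluescript II KS+ (2.0 µg) incubated overnight at 37 °C with tetrayne in 20 µL, final DMSO 3.0%. Level 1.0 mM; 0.1, 0.3, 0.6 mM also run for the dose series. DNA ethanol-precipitated, redissolved, held 60 °C 10 min then 37 °C 30 min, run on 0.7% agarose; ethidium bromide stain, UV imaging of supercoiled, nicked and linear forms.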

[3] = test system: Escherichia coli; assay: Induction of Escherichia coli pBluescript 2 KS+ DNA cleavage assessed as formation of burst star shaped architecture at 1 mM by atomic force microscopy
Method in brief: (§2)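 Plasmid exposed to tetrayne (1.0 mM, 37 °C, 6 h), ethanol-precipitated, pellet taken up in water. Sample spotted on flat mica for 1 min at room temperature, excess water blown off with air, then single DNA molecule shapes imaged by atomic force microscopy.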

[4] = test system: Escherichia coli; assay: Induction of Escherichia coli pBluescript 2 KS+ DNA cleavage by gel electrophoresis; method in brief: as §1
[5] = test system: Escherichia coli; assay: Induction of Escherichia coli pBluescript 2 KS+ DNA cleavage assessed as decrease in form 1 at 1 mM by gel electrophoresis; method in brief: as §1
[6] = test system: Escherichia coli; assay: Induction of Escherichia coli pBluescript 2 KS+ DNA cleavage assessed as increase in form 3 at 1 mM by gel electrophoresis; method in brief: as §1
[7] = test system: Escherichia coli; assay: Induction of Escherichia coli pBluescript 2 KS+ DNA cleavage assessed as linear form 3 at 1 mM by atomic force microscopy; method in brief: as §2

SMILES: COCc1ccccc1C#CC#Cc1cc(C(=O)O)sc1C(O)C#CC#CC(C)(C)C (stereo unspecified)
Activity [1]: > 1000

SMILES: CN(C)C
Activity [1]: > 1000

The next lines start with the values.

Activity [2]: Active
Activity [3]: Active
Activity [1]: 8
Activity [4]: Dose-dependent effect
Activity [5]: Active
Activity [6]: Active
Activity [7]: Active
SMILES: COCc1ccccc1C#CC#Cc1cc(CN(C)C)sc1C(=O)C#CC#CC(C)(C)C

Activity [1]: > 1000
SMILES: COCc1ccccc1C#CC#Cc1cc(C(=O)O)sc1C(=O)C#CC#CC(C)(C)C

Activity [1]: > 1000
SMILES: COCc1ccccc1C#CC#Cc1cc(CN(C)C)sc1C(O)C#CC#CC(C)(C)C (stereo unspecified)
